Here are results for four compounds from ChEMBL document CHEMBL1140208, “Selectivity and mechanism of action of a growth factor receptor-bound protein 2 SRC homology 2 domain binding antagonist” (J Med Chem, 2008).

Activity calls are given as the source filed them. The rule behind the calls is not given here.

By IC50 is commonly meant the midpoint of a concentration-inhibition curve.

Assay [1] relates to PC-3M. The assay can be described thus: (§1) Antimotility activity in human PC3M cells assessed as inhibition of HGF-stimulated cell migration after 24 hrs by Boyden chamber assay. The assay is classed as functional, cell-based. Put shortly: (§2)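 PC3M cells pretreated with compound 24 h, seeded 200,000 per modified Boyden chamber; migration stimulated with recombinant human HGF 50 ng/ml. Migrated cells counted by light microscopy in four fields (1 × 1.4 mm) per well, triplicate wells per condition; expressed as percent maximum, mean ± standard deviation; dose-response analysis.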

Assay [2] concerns the target Growth factor receptor-bound protein 2 (Homo sapiens) (UniProt P62993). Nature of the assay: Binding affinity to human recombinant HGF-stimulated Grb2-SH2 in human SK-LMS1 cells at 3 uM by immunoblot analysis. The assay is classed as cell-based. In a few lines: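 SK-LMS-1 cells serum-deprived 16 h, stimulated with recombinant human HGF 25 ng/ml for 20 min, lysed in cold non-ionic detergent buffer. Biotinylated ligand (3 μM) added to lysate, 1 h on ice; streptavidin beads added, 1 h at 4°C. Beads washed five times with lysis buffer at 150–500 mM NaCl; bound Grb2 detected by SDS-PAGE and anti-Grb2 immunoblot.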
(In western blotting, separated proteins are transferred to a membrane and probed.)

Assay [3] can be described thus: Selectivity ratio for streptavidin-coupled biotin-labeled Shc-SH2 to streptavidin-coupled biotin-labeled Grb2-SH2. Put shortly: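 Ratio of Shc-SH2 to Grb2-SH2 steady-state affinities, both measured by SPR on Neutravidin-captured biotinylated SH2 domains (Biacore T100, 25°C, PBS pH 7.4, inhibitors 1.25–1500 nM, 1:1 fit).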
The target in assay [4] is Serine/threonine-protein kinase PAK 1 (Homo sapiens) (UniProt Q13153). The assay can be described thus: Inhibition of HGF-stimulated PAK1 activation in human PC3M cells at 1 uM after 16 hrs by immunoblot analysis. The assay is classed as cell-based. Put shortly: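 PC3M cells serum-deprived and treated 16 h with 1 μM compound or left untreated, then stimulated briefly with HGF (50 ng/mL) for various times. Lysates probed by immunoblot with anti-phospho-PAK1; anti-PAK1 served as loading control.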

Assay [5] has the same target. Nature of the assay: Decrease in HGF-stimulated PAK1 nuclear translocation in human PC3M cells at 1 uM after 16 hrs by immunoblot analysis. The assay is classed as cell-based. Put shortly: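 PC3M cells treated with compound for 16 h; nuclear extracts prepared with high-salt buffer. PAK1 detected by SDS-PAGE and anti-PAK1 immunoblot, with anti-CREB immunoblot alongside.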

Assay [6] deals with PC-3M. Nature of the assay: Inhibition of HGF-induced human PC3M cell migration assessed as reduction in actin bundle reorganization and membrane extension at 1 uM after 6 hrs by DAPI staining. The assay is classed as functional, cell-based. Put shortly: (§3)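 Cells in chamber slides serum-deprived ± 1 μM compound for 24 h, monolayer scratched with pipet tip, then incubated ± HGF 50 ng/ml (6 h) before fixation and permeabilization. Blocked with 5% BSA, stained overnight at 4°C with Alexa488-phalloidin for F-actin, nuclei counterstained with DAPI; lamellipodia at wound edge imaged by epifluorescence videomicroscopy.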

Another assay deals with MDCK. Nature of the assay: Inhibition of HGF-induced MDCK cell migration assessed as reduction in actin bundle reorganization and membrane extension at 1 uM after 6 hrs by DAPI staining. Conditions: Canis lupus familiaris. The assay is classed as functional, cell-based. Put shortly: as §3
A short description of assay [7]: as §1. The note with it: PC-3M. The assay is classed as functional, cell-based. Put shortly: as §2
Assay [8] has as its target Growth factor receptor-bound protein 2 (Homo sapiens) (UniProt P62993). Nature of the assay: Binding affinity to human recombinant HGF-stimulated Grb2-SH3 in human SK-LMS1 cells assessed as presence of associated protein Nck1 at 3 uM by immunoblot analysis. The assay is classed as cell-based.
The target is the same in assay [9]. The assay can be described thus: Binding affinity to human recombinant HGF-stimulated Grb2-SH3 in human SK-LMS1 cells assessed as presence of associated protein Nck2 at 3 uM by immunoblot analysis. The assay is classed as cell-based.
For assay [10] the target is unchanged. Nature of the assay: Binding affinity to human recombinant HGF-stimulated Grb2-SH3 in human SK-LMS1 cells assessed as presence of associated protein Gab1 at 3 uM by immunoblot analysis. The assay is classed as cell-based.
For assay [11] the target is unchanged. The assay can be described thus: Binding affinity to human recombinant HGF-stimulated Grb2-SH3 in human SK-LMS1 cells assessed as presence of associated protein Sos1 at 3 uM by immunoblot analysis. Type of assay: cell-based.

Chain of Growth factor receptor-bound protein 2 (Homo sapiens) (P62993 whole entry, looked up): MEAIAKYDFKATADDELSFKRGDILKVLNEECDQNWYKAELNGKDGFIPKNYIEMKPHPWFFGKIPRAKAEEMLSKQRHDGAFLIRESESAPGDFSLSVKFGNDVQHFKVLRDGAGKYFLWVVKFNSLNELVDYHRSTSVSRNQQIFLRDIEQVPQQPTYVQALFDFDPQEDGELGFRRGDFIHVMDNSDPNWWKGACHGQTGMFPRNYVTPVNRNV
Chain of Serine/threonine-protein kinase PAK 1 (Homo sapiens) (Q13153 whole entry): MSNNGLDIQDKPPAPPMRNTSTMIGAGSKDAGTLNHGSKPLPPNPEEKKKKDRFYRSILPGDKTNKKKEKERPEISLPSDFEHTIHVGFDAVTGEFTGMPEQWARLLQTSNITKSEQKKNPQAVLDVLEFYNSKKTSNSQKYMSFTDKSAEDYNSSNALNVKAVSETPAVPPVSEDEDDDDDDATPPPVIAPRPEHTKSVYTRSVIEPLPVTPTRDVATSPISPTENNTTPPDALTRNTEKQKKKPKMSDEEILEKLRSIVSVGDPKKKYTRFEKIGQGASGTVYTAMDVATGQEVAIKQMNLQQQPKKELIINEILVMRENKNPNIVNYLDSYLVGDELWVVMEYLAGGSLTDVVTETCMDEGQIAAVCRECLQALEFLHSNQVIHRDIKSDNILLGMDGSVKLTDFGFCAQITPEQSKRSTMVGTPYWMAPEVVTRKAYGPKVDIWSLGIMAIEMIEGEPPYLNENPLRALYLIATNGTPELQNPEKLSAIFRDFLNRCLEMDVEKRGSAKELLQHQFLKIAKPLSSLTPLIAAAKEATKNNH

Consider `NC(=O)C[C@H](NC(=O)C1(NC(=O)[C@H](Cc2ccc(O)cc2)NC(=O)C(=O)O)CCCCC1)C(=O)NCCCc1cccc2c(OC(=O)CCCCCNC(=O)CCCC[C@@H]3SC[C@@H]4NC(=O)N[C@@H]43)cccc12`, for which the result (with PC-3M [1]; in assay [2]) was inactive.
For `NC(=O)C[C@H](NC(=O)C1(NC(=O)[C@H](Cc2ccc(C(C(=O)O)C(=O)O)cc2)NC(=O)C(=O)O)CCCCC1)C(=O)NCCCc1cccc2c(O)cccc12`, in assay [3], the Ratio was found to be 101.
In the case of `NC(=O)C[C@H](NC(=O)C1(NC(=O)[C@H](Cc2ccc(C(C(=O)O)C(=O)O)cc2)NC(=O)C(=O)O)CCCCC1)C(=O)NCCCc1cccc2ccccc12`, in [3], the Ratio came out at 65. Also, the outcome (in assay [4]; in assay [5]; in the assay on PC-3M [6]; in the assay with MDCK) was Active.
Take `NC(=O)C[C@H](NC(=O)C1(NC(=O)[C@H](Cc2ccc(C(C(=O)O)C(=O)O)cc2)NC(=O)C(=O)O)CCCCC1)C(=O)NCCCc1cccc2c(OC(=O)CCCCCNC(=O)CCCC[C@@H]3SC[C@@H]4NC(=O)N[C@@H]43)cccc12`: the IC50 in [7] amounted to 14 nM. In addition, the result in assay [2], in [8], in assay [9], in [10] and in assay [11] was Active.
